Measured values: article PMC8367020 (Journal of the American Chemical Society, 2021)
Where “and” joins values, the source holds several entries; their conditions need not be identical. Equal values may be shown once. Read-outs that look alike come from different tables or passages of the source. Marks after values point to notes of the source that are not given here.

Legend:
hOAT [1] = target: T1, hOAT (Homo sapiens, UniProt P04181); assay: Time-dependent inactivation kinetics of hOAT; assay type: biochemical
T1 sequence (P04181 26-439): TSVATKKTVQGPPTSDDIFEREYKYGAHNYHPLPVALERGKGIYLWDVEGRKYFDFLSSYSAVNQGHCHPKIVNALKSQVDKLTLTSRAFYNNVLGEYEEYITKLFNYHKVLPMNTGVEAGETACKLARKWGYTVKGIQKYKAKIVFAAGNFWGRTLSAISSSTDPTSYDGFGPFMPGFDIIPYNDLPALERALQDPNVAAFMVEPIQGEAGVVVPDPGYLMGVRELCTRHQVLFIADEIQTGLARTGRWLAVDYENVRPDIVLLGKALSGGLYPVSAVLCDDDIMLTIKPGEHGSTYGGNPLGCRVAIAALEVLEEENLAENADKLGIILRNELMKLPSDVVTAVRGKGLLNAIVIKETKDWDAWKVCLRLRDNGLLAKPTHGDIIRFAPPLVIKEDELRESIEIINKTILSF

GABA-AT [2] = target: T2, GABA-AT (Sus scrofa, UniProt P80147); assay: Reversible inhibition of GABA-AT; assay type: biochemical; details: Ki = IC50/(1+[S]/Km)
GABA-AT [3] = target: T2, GABA-AT; details: cited from earlier work
hOAT [4] = target: T1, hOAT; details: cited from earlier work
hOAT [5] = target: T1, hOAT; details: cited from earlier work; remark: listed apart in the source
[6] = system: aspartate aminotransferase (Asp-AT); details: up to 4 mM; cited from earlier work
[7] = system: alanine aminotransferase (Ala-AT); details: up to 4 mM; cited from earlier work
[8] = system: human-derived HCC mouse model; details: 0.1 and 1.0 mg/kg; po; cited from earlier work
hOAT [9] = target: T1, hOAT; details: cited from earlier work; remark: listed apart in the source
hOAT [10] = target: T1, hOAT; assay: Partition ratio determination with hOAT; assay type: biochemical; details: in the presence of α-KG, partition ratio = turnover number −1
[11] = system: aspartate aminotransferase (Asp-AT); assay: Inhibition of Asp-AT; assay type: biochemical; details: at concentrations up to 10 mM
[12] = system: alanine aminotransferase (Ala-AT); assay: Inhibition of Ala-AT; assay type: biochemical; details: at concentrations up to 10 mM
hOAT [13] = target: T1, hOAT; assay: 48-hour time-dependent dialysis of inactivated hOAT; assay type: biochemical; details: 48-hour dialysis against buffer with excess PLP and α-KG
hOAT [14] = target: T1, hOAT; assay: Denaturing intact protein mass spectrometry of hOAT inactivated by 6; assay type: binding
How it was run: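 Intact hOAT fully inactivated by the test compound was analysed by denaturing intact-protein mass spectrometry, with untreated hOAT run alongside as a control. The added mass was read as the shift from the unmodified protein and compared with theoretical adduct masses.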

hOAT [15] = target: T1, hOAT; assay: Stopped-flow transient-state spectrophotometry of hOAT reacting with 6; assay type: biochemical
How it was run: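 Stopped-flow at 10 °C. hOAT (6.94 µM final) was mixed with the test compound (e.g. 1040 µM final; several concentrations). CCD absorbance at 250–800 nm over 0.0137–9843 s came from spliced, averaged short- and long-time datasets, deconvolved by SVD. The 420 nm traces were fitted to three exponentials, and first-phase kobs was fitted against concentration. Quinonoid accumulation assumed ε ~30 mM−1cm−1.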

[16] = hOAT inactivation, mean and standard error

T2 sequence (P80147 29-500): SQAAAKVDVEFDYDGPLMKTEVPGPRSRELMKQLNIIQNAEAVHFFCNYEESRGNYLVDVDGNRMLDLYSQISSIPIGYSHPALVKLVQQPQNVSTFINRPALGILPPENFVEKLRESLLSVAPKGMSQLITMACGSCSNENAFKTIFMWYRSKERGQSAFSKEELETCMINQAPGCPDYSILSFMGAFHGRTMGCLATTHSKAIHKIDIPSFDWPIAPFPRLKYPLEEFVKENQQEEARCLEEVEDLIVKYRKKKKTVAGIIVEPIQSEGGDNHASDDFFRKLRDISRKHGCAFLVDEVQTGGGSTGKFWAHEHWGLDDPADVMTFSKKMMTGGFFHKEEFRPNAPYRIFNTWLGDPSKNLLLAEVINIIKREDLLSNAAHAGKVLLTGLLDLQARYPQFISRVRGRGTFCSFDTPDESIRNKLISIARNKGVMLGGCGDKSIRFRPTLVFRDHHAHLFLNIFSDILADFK

N[C@H]1C[C@@H](C(=O)O)CC1=C(C(F)(F)F)C(F)(F)F [Compound 1, (1S,3S)-3-amino-4-(hexafluoropropan-2-ylidenyl)cyclopentane-1-carboxylic acid]
kinact/KI (hOAT [1]; hOAT inactivation efficiency): 16.7 ± 6.7 M⁻¹ s⁻¹ | Ki (hOAT [1]; [16]): 0.09 ± 0.03 mM | kinact (hOAT [1]; [16]): 0.09 ± 0.01 min⁻¹ | Ki (GABA-AT [2]): 5.2 ± 0.6 mM | Ki (GABA-AT [3]; GABA-AT, weak reversible inhibition): 4.2 mM | inhibition of GABA-AT (in words) (GABA-AT [3]; preliminary screening): millimolar reversible inhibition | Partition ratio (hOAT [4]): 12 ± 1^b | Fluoride ion release (hOAT [5]): 79 ± 2^b eq. | inhibition of Asp-AT [6]: no inhibition | inhibition of Ala-AT [7]: no inhibition | serum AFP levels [8]: remarkably decreased | tumor growth [8]: inhibited tumor growth

N[C@H]1C=C(C(=O)O)CCC1(F)F [Compound 2, (S)-3-amino-4,4-difluorocyclohex-1-enecarboxylic acid, reference compound]
improvement in inactivation efficiency (kinact/KI) against hOAT compared to 1 (hOAT [9]; versus compound 1): 23 fold

N[C@H]1C[C@@H](C(=O)O)CC1(F)F [Compound 4, (1R,4S)-4-amino-3,3-difluorocyclopentanecarboxylic acid]
Ki (hOAT [1]): 4 ± 1 mM | Ki (hOAT [9]; hOAT inactivation): 7.8 mM

N[C@H]1C=C(C(=O)O)CC1(F)F [Compound 6, (S)-3-amino-4,4-difluorocyclopent-1-enecarboxylic acid]
Ki (hOAT [1]): 0.06 ± 0.03 mM | kinact/KI (hOAT [1]): 21.7 M⁻¹ s⁻¹ | improvement in inactivation efficiency (kinact/KI) (hOAT [1]; 6 versus 4, hOAT): 400 fold | Partition ratio (hOAT [10]): 34 and 34 ± 0 | inhibition of Asp-AT [11]: did not show noticeable inhibition | inhibition of Ala-AT [12]: did not show noticeable inhibition | residual activity of hOAT after dialysis (hOAT [13]): unchanged | hOAT in apo-enzyme state (hOAT [14]; denaturing MS conditions at pH 2.5): approximately 84% | hOAT covalently modified (hOAT [14]; denaturing MS, hOAT fully inactivated by 6, mass increase 370.07 Da): ~ 16% | rate of quinonoid decay (hOAT [15]): 0.09 s⁻¹ | rate of second external aldimine formation (bimolecular) (hOAT [15]; 420 nm): 6200 M⁻¹ s⁻¹ | rate constant of final phase (hOAT [15]; external aldimine decay with increase at ~275 nm): 0.007 s⁻¹ | rate of quinonoid species accumulation (hOAT [15]; ~560 nm): 0.4 s⁻¹
